Measurements as given in publication PMC3812312 (Journal of medicinal chemistry, 2013).
Entries after “also recorded” stand apart in the source; their conditions may differ.

How the values were obtained:
human recombinant HDAC1 = human recombinant HDAC1 (Homo sapiens, UniProt Q13547); assay: HDAC activity assay; type: biochemical; conditions: HDAC isoforms 1, 6 and 8 tested
human ERβ LBD = human ERβ LBD (Homo sapiens, UniProt Q92731); assay: ERβ agonist luciferase reporter assay in HEK 293T cells; type: cell-based; conditions: 10 μM; for ER subtype preference (ratio of ERα to ERβ agonist activity): agonist assay; for ERβ agonist activity: HEK-luciferase assay
human ERβ LBD, sequence (Q92731 263-530): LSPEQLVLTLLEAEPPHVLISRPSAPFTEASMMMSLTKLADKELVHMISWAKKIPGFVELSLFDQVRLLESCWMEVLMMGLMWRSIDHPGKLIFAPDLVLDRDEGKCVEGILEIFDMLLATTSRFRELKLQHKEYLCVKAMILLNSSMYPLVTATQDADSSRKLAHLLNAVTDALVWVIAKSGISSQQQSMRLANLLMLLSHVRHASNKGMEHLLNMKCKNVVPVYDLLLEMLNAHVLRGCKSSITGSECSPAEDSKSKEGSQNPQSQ

VERO cells = assay: Cell viability assay; type: cell-based; conditions: VERO versus MCF-7
MCF-7 cells = assay: Cell viability assay; type: cell-based, human
human recombinant HDAC6 = assay: HDAC activity assay; type: biochemical; conditions: HDAC6 vs HDAC1 and HDAC8
Procedure, shortened: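 Run under contract. Human recombinant HDAC1, HDAC6 or HDAC8 incubated with HDAC substrate, 5 μg BSA and serial dilutions of test compound (DMSO stocks; 1% DMSO final, top 100 μM) in duplicate, 37 °C, 30 min. Developer added for 15 min at room temperature; fluorescence ex 360/em 460 nm.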

MDA-MB-231 cells = assay: Cell viability assay; type: cell-based; conditions: 72 hours after drug dosing; ERα−/β− breast cancer
Procedure, shortened: (§1)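 Cell lines: MCF-7 (gift) and MDA-MB-231, DU145 and Vero (ATCC), kept in EMEM with 10% FBS, with or without antibiotics, at 37 °C under 5% CO2. Cells exposed to test compound in duplicate for 72 h; viability read by MTS and MTT colorimetric assays per manufacturer's instructions. IC50 obtained by logit plot analysis.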

DU145 cells = assay: Cell viability assay; type: cell-based; conditions: 72 hours after drug dosing; metastatic prostate cancer
Procedure, shortened: as §1

[1] = biological target: T1, human ERα ligand binding domain (Homo sapiens, UniProt P03372); assay: ERα agonist luciferase reporter assay in HEK 293T cells; type: cell-based; conditions: 10 μM, charcoal stripped serum
T1 sequence (P03372 301-595): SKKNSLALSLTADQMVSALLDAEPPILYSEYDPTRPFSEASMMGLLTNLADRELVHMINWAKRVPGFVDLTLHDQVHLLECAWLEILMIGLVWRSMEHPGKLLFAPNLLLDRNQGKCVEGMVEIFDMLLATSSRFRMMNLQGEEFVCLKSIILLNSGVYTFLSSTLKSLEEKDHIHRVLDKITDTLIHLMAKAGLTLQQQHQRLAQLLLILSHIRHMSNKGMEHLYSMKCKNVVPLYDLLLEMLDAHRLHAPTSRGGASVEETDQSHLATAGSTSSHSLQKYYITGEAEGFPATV

human recombinant HDAC8 = biological target: T2, human recombinant HDAC8 (Homo sapiens, UniProt Q9BY41); assay: HDAC activity assay; type: biochemical; conditions: maximum concentration tested 100 μM
T2 sequence (Q9BY41 1-377): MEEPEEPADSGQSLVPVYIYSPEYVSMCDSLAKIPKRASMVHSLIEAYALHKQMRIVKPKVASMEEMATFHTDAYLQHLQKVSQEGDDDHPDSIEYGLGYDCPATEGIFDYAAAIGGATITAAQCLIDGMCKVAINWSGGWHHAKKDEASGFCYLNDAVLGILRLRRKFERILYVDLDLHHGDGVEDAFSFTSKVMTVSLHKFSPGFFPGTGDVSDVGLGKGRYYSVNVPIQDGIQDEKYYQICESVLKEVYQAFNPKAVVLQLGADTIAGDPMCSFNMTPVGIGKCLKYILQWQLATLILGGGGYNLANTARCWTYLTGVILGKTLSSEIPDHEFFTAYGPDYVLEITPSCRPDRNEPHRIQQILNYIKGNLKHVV

human recombinant HDAC1, sequence (Q13547 whole entry, the tested form may be a part, canonical isoform): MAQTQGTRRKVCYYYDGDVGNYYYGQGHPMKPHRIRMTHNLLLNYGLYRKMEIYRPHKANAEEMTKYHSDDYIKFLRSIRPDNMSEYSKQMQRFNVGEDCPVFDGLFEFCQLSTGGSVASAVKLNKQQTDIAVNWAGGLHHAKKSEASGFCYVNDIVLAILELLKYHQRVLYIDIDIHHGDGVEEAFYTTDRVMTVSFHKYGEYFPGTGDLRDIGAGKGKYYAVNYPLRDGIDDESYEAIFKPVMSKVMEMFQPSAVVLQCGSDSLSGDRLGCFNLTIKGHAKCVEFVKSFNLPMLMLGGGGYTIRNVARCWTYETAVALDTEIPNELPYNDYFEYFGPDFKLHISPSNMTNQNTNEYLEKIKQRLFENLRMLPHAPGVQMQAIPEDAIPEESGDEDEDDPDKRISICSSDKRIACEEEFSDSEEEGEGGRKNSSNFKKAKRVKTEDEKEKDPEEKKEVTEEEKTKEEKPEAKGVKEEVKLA

SMILES | HDAC inhibition activity, overall (isoform not given) (human recombinant HDAC1) | ER subtype preference (ratio of ERα to ERβ agonist activity) (human ERβ LBD) | in vitro therapeutic index (IVTI) (VERO cells) | antiproliferative activity IC50, MDA-MB-231 (MDA-MB-231 cells) | other results
C[C@]12CC[C@@H]3c4ccc(O)cc4CC[C@H]3[C@@H]1CC[C@@]2(O)c1cn(CCCCCCCC(=O)NO)nn1 [1e, 8-(4-((8R,9S,13S,14S,17S)-3,17-dihydroxy-13-methyl-7,8,9,11,12,13,14,15,16,17-decahydro-6H-cyclopenta[a]phenanthren-17-yl)-1H-1,2,3-triazol-1-yl)-N-hydroxyoctannamide] | poor HDAC inhibition profile | too weak in vitro to have an obvious preference |  |  | 
CC/C(=C(\c1ccccc1)c1ccc(OCCN(C)Cc2ccc(-c3cn(CCCCCC(=O)NO)nn3)cc2)cc1)c1ccccc1 [compound 2, Tamoxifen-Triazolylhydroxamic acid] |  |  | greater IVTI |  | potency relative to SAHA against MCF-7 (fold less potent) (MCF-7 cells): about 1.7 fold
CC/C(=C(\c1ccccc1)c1ccc(OCCN(C)Cc2ccc(NC(=O)CCCCCCC(=O)NO)cc2)cc1)c1ccccc1 [compound 3, Tamoxifen-SAHA Conjugate] |  |  | greater IVTI |  | HDAC isoform selectivity (human recombinant HDAC6): selective for HDAC6; potency relative to SAHA against MCF-7 (fold less potent) (MCF-7 cells): equipotent to SAHA
C[C@]12CC[C@@H]3c4ccc(O)cc4CC[C@H]3[C@@H]1CC[C@@]2(O)c1cn(CCCCCC(=O)NO)nn1 [1c, 6-(4-((8R,9S,13S,14S,17S)-3,17-dihydroxy-13-methyl-7,8,9,11,12,13,14,15,16,17-decahydro-6H-cyclopenta[a]phenanthren-17-yl)-1H-1,2,3-triazol-1-yl)-N-hydroxyhexanamide] | most potent HDACi; also recorded: nM HDACi potency | preferentially bind ERβ |  | inhibit the growth of MDA-MB-231 | ERβ agonist activity (human ERβ LBD): significant ERβ activation; antiproliferative activity IC50, DU145 (DU145 cells): evidence of DU145 cell growth inhibition
C[C@]12CC[C@@H]3c4ccc(O)cc4CC[C@H]3[C@@H]1CC[C@@]2(O)c1cn(CCCCCCC(=O)NO)nn1 [1d, 7-(4-((8R,9S,13S,14S,17S)-3,17-dihydroxy-13-methyl-7,8,9,11,12,13,14,15,16,17-decahydro-6H-cyclopenta[a]phenanthren-17-yl)-1H-1,2,3-triazol-1-yl)-N-hydroxyheptanamide] | most potent HDACi; also recorded: nM HDACi potency | preferentially bind ERβ |  | inhibit the growth of MDA-MB-231 | ERβ agonist activity (human ERβ LBD): significant ERβ activation; ERα agonist activity (fold activation, relative to control no drug) [1]: most significant ERα agonist effect; antiproliferative activity IC50, DU145 (DU145 cells): evidence of DU145 cell growth inhibition; HDAC8 inhibition IC50 (human recombinant HDAC8): order of magnitude greater HDAC8 inhibition
C[C@]12CC[C@@H]3c4ccc(O)cc4CC[C@H]3[C@@H]1CC[C@@]2(O)c1cn(CCCCC(=O)NO)nn1 [1b, 5-(4-((8R,9S,13S,14S,17S)-3,17-dihydroxy-13-methyl-7,8,9,11,12,13,14,15,16,17-decahydro-6H-cyclopenta[a]phenanthren-17-yl)-1H-1,2,3-triazol-1-yl)-N-hydroxypentanamide] |  |  |  |  | ERα agonist activity (fold activation, relative to control no drug) [1]: most significant ERα agonist effect
C[C@]12CC[C@@H]3c4ccc(O)cc4CC[C@H]3[C@@H]1CC[C@@]2(O)c1cn(CCCC(=O)NO)nn1 [1a, 4-(4-((8R,9S,13S,14S,17S)-3,17-dihydroxy-13-methyl-7,8,9,11,12,13,14,15,16,17-decahydro-6H-cyclopenta[a]phenanthren-17-yl)-1H-1,2,3-triazol-1-yl)-N-hydroxybutanamide] | most potent HDACi | too weak in vitro to have an obvious preference | greater IVTI | comparable; also recorded: inhibit the growth of MDA-MB-231 | antiproliferative activity IC50, MCF-7 (MCF-7 cells; 72 hours after drug dosing, ERα+/β+ breast cancer): comparable
